Source: PubChem BioAssay
FAK inh = inhibitors of human focal adhesion kinase. Q05397. biochemical FAK kinase activity assay. inhibition, %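 (tested at 7 µM)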. actives 0.84% (n = 97,000). AID 727;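 further: 0% = DMSO and 100% = reference compound high control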
LYP inh 2 = inhibitors of human LYP (PTPN22) phosphatase. Q9Y2R2. recombinant LYP catalytic domain, DiFMUP fluorescence. inhibition, % at 2 µM. actives 0.21% (n = 96,000). AID 640;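 active means inhibition at 2 µM at or above a set limit, the screen mean plus 3 SD, cut at about 24% in these data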;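 further: 0% = DMSO with enzyme and 100% = enzyme fully blocked by orthovanadate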
HIV Rev-RRE inh = HIV Rev-RRE protein-RNA interaction inhibition | P05866 | Rev peptide-RRE RNA binding, FRET | inhibition, % at 8 µM | actives 0.79% (n = 97,000) | AID 704;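 active means inhibition above the screen-wide mean plus 3 SD, cut at about 35% in these data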;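 further: 0% = median DMSO wells and 100% = median Neomycin B control wells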
Target sequence (P05866 whole entry, looked up): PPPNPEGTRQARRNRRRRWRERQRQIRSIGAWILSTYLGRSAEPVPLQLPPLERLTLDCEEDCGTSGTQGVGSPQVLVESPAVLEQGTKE
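System: Cy5-labelled duplex RRE RNA binding fluorescein-labelled HIV Rev peptide; Signal: fluorescein-to-Cy5 FRET, 480 nm excitation; Also added: labelled Rev peptide; Compound: one concentration, 8 µM nominal; Buffer or medium: HEPES pH 7.5 salt buffer with EDTA; Read-out: % inhibition of FRET ratio versus controls; Schedule: 5 min preincubation and 15 min binding, 25 °C.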
PTPN22 act = LYP (human) phosphatase activation; recombinant LYP, DiFMUP fluorescence; 0 = plate median, 100 = signal doubled; activation, % at 2 µM; Q9Y2R2; actives 0.11% (n = 96,000);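 active means activation at 2 µM above a set limit, the mean plus 5 SD, cut at about 37% in these data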
FAK inh confirm = FAK (human) inhibition confirmed; shares compounds with FAK inh; FAK kinase biochemical inhibition assay; inhibition, % at 7 µM; actives 28% (n = 750); AID 794
* = called active by the depositor; x = not tested or not shown; [ ] = another dose, or the depositor's remark. Rows were chosen to be rich in hits. Some 1.8% of all compounds tested hit in one or more screens of this group. Unless noted, no stated cut-off is given here; in the data, active means inhibition above about 19%; inactive means the rest.

SMILES | FAK inh | LYP inh 2 | HIV Rev-RRE inh | PTPN22 act | FAK inh confirm
CCOc1cc(/C=C2/NC(=S)NC2=O)ccc1OCc1ccc([N+](=O)[O-])cc1 | 41* | 5 | 25 | -7 | 22*
C=CCN1C(=O)/C(=C2/C(=O)N(CC(=O)O)c3ccccc32)S/C1=N/c1nccs1 | 22* | 20 | -37 | -16 | 10
NC(=O)/C=C\C(=O)Nc1cccc(C(F)(F)F)c1 | 3 | -2 | 2 | 6 | x
COc1ccc(N2Cc3cccc(C(=O)NC(C)CCc4ccco4)c3C2=O)cc1 (centres undefined) | 33* | 5 | -16 | -7 | 5
Cc1cc(Br)ccc1NCc1ccccn1 | 4 | 5 | 0 | -2 | x
CC(=O)N(/N=C1\Sc2ccccc2C1=O)c1cccc(C)c1 | 19* | 8 | 8 | -6 | 16
Nc1ncnc2nc(SCc3ccccc3)[nH]c12 | 38* | 11 | 8 | -8 | 13
O=C(Nc1cccn(Cc2c(Cl)cccc2Cl)c1=O)c1ccc(Cl)cc1Cl | 4 | 5 | 7 | -2 | x
CCOC(=O)Cc1[nH]nc2c1C(c1cc(OC)ccc1OC)C(C#N)=C(N)O2 (centres undefined) | 25* | 1 | -6 | -2 | 6
Fc1ccc(Br)cc1C1C=C(c2ccc(Br)cc2)Nc2ncnn21 (centres undefined) | 3 | 10 | 14 | -10 | x
CN(C)CCn1c(=O)n(Cc2ccco2)c(=O)c2c3c(sc21)CCCCC3 | 4 | 8 | 5 | -11 | x
Oc1oc(-c2ccccc2)nc1C=Nc1ccccc1 | 5 | -3 | 3 | 6 | x
O=C(Cc1cccs1)Nc1ccc(-c2nnn(CC(=O)N3CCOCC3)n2)cc1 | 25* | -7 | -2 | 7 | 4
Cc1ccc2c(c1)C(=O)CCN2 | -1 | -6 | 7 | 6 | x
Cc1ccc2[nH]c3c(N4CCN(Cc5ccccc5)CC4)ncnc3c2c1 | 17 | -15 | 11 | 11 | x
CC1CCN(S(=O)(=O)c2ccc(NC(=O)Cn3nnc(-c4ccccc4F)n3)cc2)CC1 | 19* | -8 | 15 | 11 | 8
CC(C)(C)C(=O)NC(=C(Cl)Cl)P(=O)(O)O | 66* | 4 | 8 | -5 | 52*
O=c1c2ccccc2nc2ccc(NCc3ccco3)nn12 | 23* | 3 | 23 | 0 | 1
COCCCNc1c2c3c(cccc3[nH]c1=O)C(=O)c1ccccc1-2 | 20* | -4 | 141*[fluorescence artefact?] | 3 | 10
CCSc1ncc(/C=N/Nc2ccccc2)n1C | 3 | 5 | -5 | -1 | x
COC(=O)CSc1cc(C)nc2ccc(OC)cc12 | 19* | 1 | 7 | 1 | 1
Nc1cc(N)cc(-c2nc3ccccc3[nH]2)c1 | 1 | 2 | 3 | -4 | x
Cc1ccc(-c2c3c(nc4sc(C(N)=O)c(N)c24)CCC3)cc1 | 22* | 2 | 4 | 0 | 5
O=C(OCCNC(=O)c1ccc2ccccc2n1)c1ccc(F)cc1 | 0 | -6 | 10 | 8 | x
COc1ccc(C(=O)Nc2ccc(N3CCCC3)cc2)cc1 | 32* | 15 | 3 | -13 | 13
SMILES | FAK inh | LYP inh 2 | HIV Rev-RRE inh | PTPN22 act | FAK inh confirm
N/C(=N\OC(=O)c1cccc2ccccc12)c1cccc([N+](=O)[O-])c1 | 28* | 4 | -1 | 1 | 7
COc1ccc(C2C(C#N)=C(N)Oc3c2sc2nc(C)cc(C)c32)cc1 (centres undefined) | 29* | -9 | 15 | 13 | 10
CCOc1ccccc1-c1nc(-c2ccc(NC(=O)Cc3ccc(OC)cc3)cc2)no1 | 25* | 8 | 9 | -8 | 8
CCCSc1nc(C)cc(C)c1C(N)=O | -2 | -8 | 6 | 10 | x
COc1ccc2c(c1)[nH]c1c(N3CCN(Cc4ccc5c(c4)OCO5)CC3)ncnc12 | 25* | -4 | 15 | 2 | 10
Cn1c(SCC(=O)Nc2ccc3nc(SCC(=O)N4CCCC4)sc3c2)nnc1-c1ccccc1 | 25* | 12 | 1 | -10 | 9
COc1ccccc1-n1cnc2cc(NCc3ccccn3)ccc21 | 9 | 16 | 4 | -14 | x
Cc1ccccc1NC(=O)CN(c1ccc(F)cc1)S(C)(=O)=O | 2 | -9 | 1 | 8 | x
CCC1(CC)NC(=O)N(CC(=O)Nc2sc3c(c2C(N)=O)CCC3)C1=O | 28* | 3 | 15 | -6 | 6
C=CCN1C(=O)/C(=C2/Sc3ccccc3N2C)SC1=Nc1ccccc1C | 0 | 11 | 1 | -9 | x
Clc1ccc(-c2n[nH]c3c2CCC3)cc1Cl | 28* | 0 | 14 | -2 | 15
CCC12CCCN3CCC4(C(=C(C(=O)OC)C1)Nc1ccccc14)C32 (centres undefined) | 2 | 3 | 2 | -4 | x
CCSc1nc2cc(C(=O)OC)ccc2c(=O)n1CC | 1 | -5 | 15 | 1 | x
CCNC(=S)NNC(=O)c1csc2ccccc12 | 3 | 12 | 6 | -9 | x
CS(=O)(=O)N1CCN(c2ccccc2NC(=O)c2ccc(Br)o2)CC1 | 21* | -5 | 8 | 2 | 3
CCC(=O)Nc1cccc(NC(=O)CSc2nnc(-c3ccc(NS(C)(=O)=O)cc3)n2CC)c1 | -1 | -13 | 1 | 15 | x
COc1ccc2nc(C)cc(SCC(=O)N/N=C/c3cccc4ccccc34)c2c1 | 32* | -2 | -4 | 0 | 23*
C=CCn1c(SCC(=O)c2ccc(CNC(C)=O)o2)nc2scc(C3CC3)c2c1=O | 27* | 0 | 6 | -1 | 2
CCOC(=O)C1=C(N)OC2=C(C(=O)CC(C)(C)C2)C1c1ccco1 (centres undefined) | 3 | -14 | 7 | 10 | x
CC(=O)Nc1cc(OC(C)=O)c2nonc2c1OC(C)=O | 57* | -12 | 5 | 11 | 3
O=c1c(O)c(-c2cccs2)oc2ccccc12 | 23* | -4 | 42* | 6 | 12
O=C(Nc1c(Cl)cccc1Cl)c1cc(=O)n(Cc2ccccc2)c(=O)[nH]1 | -2 | -2 | 2 | -1 | x
COc1ccc(Nc2ncccc2C(=O)NCc2ccccc2)cc1 | 1 | -6 | 3 | 5 | x
COC(=O)c1[nH]c2ccc(C)cc2c1NC(=O)CN1CCCc2ccccc21 | 20* | 10 | 17 | -12 | 22*
Cc1ccc2[nH]c3c(N4CCN(Cc5ccc6c(c5)OCO6)CC4)ncnc3c2c1 | 38* | 7 | 16 | -10 | 18
SMILES | FAK inh | LYP inh 2 | HIV Rev-RRE inh | PTPN22 act | FAK inh confirm
O/N=C/c1cc(Br)ccc1OCc1ccc(F)cc1 | 18 | 5 | 15 | 1 | x
COc1ccc(/C=N/NC(=O)C2CCN(c3ncc(C(F)(F)F)cc3Cl)CC2)cc1 | 2 | 3 | -1 | 1 | x
Nc1c(C(O)(C(F)(F)F)C(F)(F)F)cc(C(O)(C(F)(F)F)C(F)(F)F)c2ccccc12 | 2 | 7 | 19 | -1 | x
CCN1CCCC1CNc1ncnc2c1[nH]c1ccc(Cl)cc12 (centres undefined) | 21* | -4 | 6 | 3 | 2
CCC(C)n1c(NC(=O)c2ccccc2)c(C#N)c2nc3ccccc3nc21 (centres undefined) | 25* | 2 | 76* | 3 | -3
CCn1c(SCC(=O)c2[nH]c(C)c(C(C)=O)c2C)nnc1-c1ccccc1 | -2 | -8 | -1 | 8 | x
Oc1ccc(Br)cc1/C=N/n1cnc2ccccc21 | 19* | 1 | 6 | -1 | 6
Cc1ccccc1-n1c(C)nc2ccccc21 | 3 | -5 | -3 | 3 | x
